Laboratory results as given in ChEMBL document CHEMBL1177722, “Computer-aided identification of Trypanosoma brucei uridine diphosphate galactose 4'-epimerase inhibitors: toward the development of novel therapies for African sleeping sickness” (J Med Chem, 2010).

What was measured:
[1] = system: MRC5; experiment: Cytotoxicity against human MRC5 cells after 3 days by alamar blue assay; type: cell-based; details: MRC5, 72 h
Method in brief: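 Cultured human MRC5 cells at 1 × 10^4 cells/ml in 384-well format, incubated with or without inhibitor over 100 μM to 30 nM for three days. Viable cell number then counted by Alamar blue.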

[2] = system: Trypanosoma brucei; experiment: Antitrypanosomal activity against Trypanosoma brucei after 3 days by alamar blue assay; type: functional, organism-based; details: 72 h
Method in brief: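 Cultured T. brucei seeded at 1 × 10^4 cells/ml in 384-well format, incubated with or without inhibitor (100 μM to 30 nM) for three days; viable cells then counted by Alamar Blue read-out; EC50 derived from the dose series.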

[3] = target: T1, UDP-galactose 4-epimerase (Trypanosoma brucei, UniProt Q8T8E9); experiment: Inhibition of hexahistidine-tagged Trypanosoma brucei UDP-galactose-4'epimerase expressed in Escherichia coli
T1 sequence (Q8T8E9 whole entry): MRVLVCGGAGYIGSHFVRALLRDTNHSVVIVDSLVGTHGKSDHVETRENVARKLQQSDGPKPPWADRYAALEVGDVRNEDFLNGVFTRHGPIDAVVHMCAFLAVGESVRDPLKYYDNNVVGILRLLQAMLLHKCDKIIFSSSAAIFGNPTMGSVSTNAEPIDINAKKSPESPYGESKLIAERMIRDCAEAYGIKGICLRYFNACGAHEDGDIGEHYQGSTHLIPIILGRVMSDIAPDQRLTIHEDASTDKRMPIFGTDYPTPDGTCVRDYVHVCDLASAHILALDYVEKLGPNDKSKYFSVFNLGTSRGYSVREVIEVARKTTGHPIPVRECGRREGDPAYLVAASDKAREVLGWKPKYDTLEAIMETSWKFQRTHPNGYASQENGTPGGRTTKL
Method in brief: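 Recombinant enzyme reacted with 100 μM UDP-Gal and 100 μM β-NAD+ (5 μg/mL enzyme, 1 mM Tris pH 7.6, 1% DMSO), with or without inhibitor (0.03-100 μM), at 37 °C for 30 min. Quenched with NaOH. UDP-Gal to UDP-Glc conversion followed by HPAEC, detection at 260 nm. IC50 from a four-parameter fit over three independent experiments.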

SMILES	EC50 [1] [µM]	EC50 [2] [µM]	IC50 [3] [µM]
COC1C(OC(=O)c2ccc(C)[nH]2)C(O)C(Oc2ccc3c(O)c(NC(=O)c4ccc(O)c(CC=C(C)C)c4)c(=O)oc3c2Cl)OC1(C)C (centres undefined)	> 50	4.4	5
O=C(O)c1ccccc1-c1ccccc1C(=O)Nc1ccc2c(c1)Cc1cc(NC(=O)c3ccccc3-c3ccccc3C(=O)O)ccc1-2	> 50	> 50	0.9
O=C(O)c1ccccc1-c1ccccc1C(=O)Nc1ccc2c(c1)C(O)c1ccccc1-2 (centres undefined)	> 50	> 50	6.8
O=C(O)c1cc(Cl)ccc1-c1ccc(Cl)cc1C(=O)NC1=CC2=C(CC1)c1c(Cl)cc(Cl)cc1C2	35.2	> 50	1.8
O=C(O)c1ccccc1-c1ccccc1C(=O)Nc1ccc2c(c1)nc(O)c1ccccc12	> 50	> 50	3.6
CCn1c2ccccc2c2cc(NC(=O)c3ccccc3-c3ccccc3C(=O)O)ccc21	> 50	> 50	5.6
O=C(O)c1ccccc1-c1ccccc1C(=O)Nc1ccc2c(c1)Cc1ccccc1-2	> 50	> 50	4.6
O=C(O)c1ccccc1-c1ccccc1C(=O)Nc1ccc2c(c1)C(=O)c1ccccc1-2	> 50	> 50	2.8
O=C(O)c1ccccc1-c1ccccc1C(=O)Nc1ccc2c(c1)oc(=O)c1ccccc12	> 50	–	3.2
O=C(O)c1ccccc1-c1ccccc1C(=O)Nc1ccc2c(c1)-c1ccccc1C2	> 50	> 50	4.2
O=C(O)c1ccccc1-c1ccccc1C(=O)Nc1cccc2c1-c1ccccc1C2	> 50	> 50	8
O=C(O)c1ccccc1-c1ccccc1C(=O)Nc1ccc2c(c1)Cc1cc(F)ccc1-2	> 50	> 50	3.8
O=C(O)c1ccccc1-c1ccccc1C(=O)Nc1cc2c3ccccc3ccc2c2ccccc12	> 50	–	2.6
O=C(O)c1cc(Cl)ccc1-c1ccc(Cl)cc1C(=O)Nc1ccc2c(c1)Cc1ccccc1-2	> 50	–	3.3
